Rows were chosen to be rich in hits. Some 3.5% of all compounds tested hit in one or more screens of this group.
MrgX1 antagonist: human MrgX1 receptor antagonism, primary screen | MRGX1-HEK293 calcium flux, Fluo-4, BAM8-22 antagonism; active compounds read low | B-score at 10 µM | 1.3% of 310,000 active;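 active = calcium-response B-score plate-corrected more than 3 library SD below zero, starting fluorescence within 5 deviations, no agonist response on first addition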;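 also: peak minus trough fluorescence over baseline after final BAM8-22 challenge near maximal dose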
MrgX1 allo act: allosterically activates human MrgX1 receptor signaling | B-score at 10 µM | Q96LB2 | 0.63% of 310,000 active | MrgX1-HEK293, Fluo-4 calcium flux, FDSS; active compounds read high;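 active = plate-corrected calcium response at least 3 library SD above typical, normal starting fluorescence, not activating the receptor alone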;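 also: compound read alongside a low EC10 to EC30 dose of BAM8-22 agonist; peak minus trough fluorescence over baseline measured at the second addition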
RGS4 inh: human RGS4 inhibition; HEK293 M3R/RGS4 inducible, Fluo-4 calcium flux; active compounds read high; triggered by carbachol at its EC20; 0.45% of 310,000 active; AID 463165; P49798; B-score at 10 µM;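 active = B-score, a plate-corrected calcium signal, over three deviations above library mean, with baseline fluorescence within five deviations of library mean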;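 also: RGS4 expression induced by doxycycline in cells with stable M3 receptor; B-score is computed from the integrated fluorescence ratio over baseline after carbachol; higher B-score means a larger calcium signal and so more RGS4 inhibition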
Target sequence (P49798 whole entry, looked up): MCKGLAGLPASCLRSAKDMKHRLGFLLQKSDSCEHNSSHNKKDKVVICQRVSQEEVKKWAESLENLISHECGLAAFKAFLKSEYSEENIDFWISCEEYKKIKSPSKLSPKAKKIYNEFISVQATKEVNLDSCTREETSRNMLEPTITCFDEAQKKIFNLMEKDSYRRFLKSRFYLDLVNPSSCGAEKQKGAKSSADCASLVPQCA
RGS4 act: RGS4 potentiation or activation | HEK293 M3R/inducible RGS4, carbachol calcium flux Fluo4; active compounds read low | AID 463111 | B-score at 10 µM | 0.92% of 310,000 active;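 active = B-score of the integrated calcium signal more than 4 SD below the library mean, with starting fluorescence not abnormally high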;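 also: negative B-score means reduced calcium response which marks RGS4 activation or potentiation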
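Detection: kinetic calcium fluorescence imaging with Fluo4-AM dye, 2 µM / Material: HEK293 cells with stable M3R and inducible RGS4 / Schedule: recording 10 s baseline at 1 Hz, 100 s post-agonist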
MrgX1 agonist: agonists of human MrgX1 receptor; Q96LB2; MrgX1-HEK293 cells, Fluo-4 calcium fluorescence, agonist mode; active compounds read high; B-score at 10 µM; 0.44% of 310,000 active; AID 588627;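 active = calcium response B-score plate-corrected fluorescence ratio at least 3 library SD, with starting fluorescence B-score inside 5 SD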
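Test system: HEK293 cells stably expressing human MrgX1 receptor; amount: 15,000 cells per well; doses: compound delivered in addition one of three; times: overnight plating before 1 h dye loading; detection: Fluo-4 NW calcium-flux fluorescence, kinetic read; read-out basis: B-scored fluorescence response ratio; controls: positive and negative controls per plate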
Starred values were filed as active, the others as inactive; i = inactive; . = no result given.

SMILES	MrgX1 antagonist	MrgX1 allo act	RGS4 inh	RGS4 act	MrgX1 agonist
CC(C)(C)NC(=O)COc1ccc2oc3c(c2c1)CCCC3	i	i	i	i	i
Cc1oc2c(c1C(=O)c1ccc(Cl)cc1)C(=O)C(=O)c1ccccc1-2	.	.	i	i	.
CCCOc1ccc(OCCCCNC(C)CC)cc1 (stereo unspecified)	i	i	i	i	i
Cc1ccc([N+](=O)[O-])cc1N(CC(=O)N1CCCCC1)S(C)(=O)=O	i	7.5*	i	i	i
CC(CNS(=O)(=O)c1ccc2c(c1)NC(=O)CCS2)c1ccccc1 (stereo unspecified)	i	i	i	i	i
C=CCn1c2ccccc2c2nnc(SCCN3CCCCC3)nc21	i	i	i	-7.3*	i
CC(C)(C)c1ccc(/C=C/C(=O)N2CCN(c3ncccn3)CC2)cc1	-6.3*	i	i	i	i
Cc1ccc(C2C3=C(CC(C)(C)CC3=O)NC3=C2C(=O)c2ccccc23)cc1 (stereo unspecified)	i	i	i	i	i
O=C(Nc1cccc(C(F)(F)F)c1)c1cncs1	i	i	i	i	i
CC(Nc1nc(-c2cccnc2)nc2ccccc12)c1ccc(F)cc1 (stereo unspecified)	i	i	i	-7.1*	i
CCN(CC)S(=O)(=O)c1ccc(C2=NOC3(C2)N(C)c2ccccc2C3(C)C)cc1 (stereo unspecified)	i	i	i	-8.4*	i
Cc1ccc(C)n1-c1ccc(C(=O)N/N=C/c2ccncc2)cc1	i	10*	i	i	i
CC1(C)Oc2ccc3ccc(=O)oc3c2/C(=C/Nc2ccccc2)C1=O	i	i	i	i	i
COc1cc(/C=C2/SC(=S)NC2=O)ccc1OS(=O)(=O)c1ccc(C)cc1	-4.7*	i	i	i	i
C#CCN1C(=O)S/C(=C\c2ccc(-c3ccc(C(=O)O)cc3C)o2)C1=O	i	8.1*	i	i	i
Nc1nonc1-n1nnc(C(=O)N/N=C/c2ccc(O)cc2)c1CN1CCCCCC1	-8.6*	i	i	i	i
CCC(C)(C)c1ccc(OCCCC[n+]2cccc(C)c2)c(C(C)(C)CC)c1	.	.	i	-8.1*	.
Cc1ccc(C(=O)NNc2cc(=O)n(C)c(=O)n2C)cc1C	-5.1*	i	i	i	i
CCC1=NN(C(=O)c2ccc(Cl)cc2)C(O)(c2ccc(C)cc2)C1 (stereo unspecified)	i	7.3*	i	i	i
CCOC(=O)C1=C(C)N=c2s/c(=C/c3cccc([N+](=O)[O-])c3O)c(=O)n2C1c1ccc(OC)cc1OC (stereo unspecified)	i	i	i	-8.4*	i
Fc1ccc(NC(=S)NCCc2ccc(Cl)cc2)cc1	i	i	i	i	i
O=C(Nc1cccc([N+](=O)[O-])c1)c1cc2ccccc2cc1O	-4.8*	i	i	i	i
CCCN(CCC)CCCNC(=S)Nc1ccc2nc(N3CCN(C)CC3)cc(C)c2c1	i	i	i	i	29*
CC(C)(C)c1ccc(C(=O)NCCCNC(=O)c2ccccn2)cc1	i	i	i	i	i
Cc1ccccc1Nc1nc(-c2cccnc2)nc2ccccc12	i	i	i	-7.2*	42*
COc1ccc(N2C(=O)CCC(C(=O)N3CCCCC3)C2c2ccc(F)cc2)cc1 (stereo unspecified)	i	i	i	i	i
O/C(=C\c1nc2ccccc2nc1/C=C(\O)c1ccccc1)c1ccccc1	i	14*	i	i	i
CCCN(CC(=O)Nc1ccccc1OC)C(=O)CCNC(=O)c1ccccc1OC	i	i	i	i	i
Cc1cccc(NC(=O)NNC(=O)COc2ccc([N+](=O)[O-])cc2)c1C	i	i	i	i	i
CCn1c(/C=C/c2cc[n+](C)cc2)nc2ccccc21	-5.9*	i	i	i	i

Compound activity: PubChem BioAssay, Johns Hopkins Ion Channel Center
